Published values of several laboratories.
Target: D(1A) dopamine receptor (DRD1, Homo sapiens, UniProt P21728)

Structure (SMILES)	read-out	method	concentration	quantity	value
COc1ccc(S(=O)(=O)N2CCCCC2)cc1C	ligand displacement	radioligand	10 µM	inhibition	< 30%
c1ccc(C(NCCNC(c2ccccc2)c2ccccc2)c2ccccc2)cc1	cell-free assay	–	10 µM	inhibition	24%
Cn1cncc1[C@@](O)(COc1ccc(C#N)cc1-c1ccc(OC(F)(F)F)cc1)c1ccc(C#N)cc1	ligand displacement	–	10 µM	inhibition	19%
CC(Cc1ccccc1)NCCn1cnc2c1c(=O)n(C)c(=O)n2C (stereo not drawn)	ligand displacement	radioligand	10 µM	inhibition	8%
COCc1c(-c2cc3cc(C)cc(OC)c3s2)c2c(N)ncnn2c1CN1CCNC(=O)C1	ligand displacement	radioligand	10 µM	inhibition	10%
Cc1c(N2CCNCC2)nc2ccc(Br)cc2c1C(=O)NC[C@H](CCC(=O)O)c1ccccc1Cl	ligand displacement	–	10 µM	inhibition	31.6%
Nc1ncc(-c2nc(N3CCOCC3)nc(N3CCOCC3)n2)c(C(F)F)n1	cell-free assay	radioligand	10 µM	remaining signal	90.9%
Clc1ccc2c(C3CCN(CCc4c[nH]c5ccccc45)CC3)c[nH]c2c1	ligand displacement	radioligand	10 µM	inhibition	100%
CCN(CC)CCCC[C@H](NC(=O)[C@H](CC(C)C)NC(=O)[C@H](C)NC(=O)[C@H](Cc1ccccc1)NC(=O)c1ccc(C(C)(C)C)cc1)C(=O)N[C@@H](CO)C(=O)OC	ligand displacement	radioligand	10 µM	inhibition	4%
CC(C)N1CCC[C@H]1CNC(=O)c1cn(C2CCCC2)c(=O)c2c1c1ccccc1n2C	ligand displacement	radioligand	10 µM	inhibition	5%
CN(CCN1CCC(OC(=O)Nc2ccccc2-c2ccccc2)CC1)C(=O)c1ccc(CN2CCC(C(N)=O)CC2)cc1	ligand displacement	radioligand	1 µM	inhibition	1%
C[C@H](C(=O)N[C@H]1COc2ccccc2[C@@H]1S(C)(=O)=O)c1ccc(F)cc1	cell-free assay	–	10 µM	inhibition	-6%
